In ChEMBL document CHEMBL1128297, “Determination of receptor-ligand kinetic and equilibrium binding constants using surface plasmon resonance: application to the lck SH2 domain and phosphotyrosyl peptides” (J Med Chem, 1995):

How the values were obtained:
[1] = target: Tyrosine-protein kinase Lck (Homo sapiens) (UniProt P06239); assay: Equilibrium constant for competitive binding to p56 lck SH2 domain by SPR after 5th run
In short: (§1)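 Injected at 5 μL/min over streptavidin chip bearing biotinylated EPQpYEEIPIA (500 nM loading); 10 mM HCl regeneration. Plateau RU vs peptide fitted by nonlinear regression (eq 15) for KS, KC fixed from direct binding.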

[2] = target: Tyrosine-protein kinase Lck (Homo sapiens) (UniProt P06239); assay: Equilibrium constant for competitive binding to p56 lck SH2 domain by SPR after 3rd run; in short: as §1
[3] = target: Tyrosine-protein kinase Lck (Homo sapiens) (UniProt P06239); assay: Equilibrium constant for competitive binding to p56 lck SH2 domain by SPR after 4th run; in short: as §1
[4] = target: Tyrosine-protein kinase Lck (Homo sapiens) (UniProt P06239); assay: Equilibrium constant for competitive binding to p56 lck SH2 domain by SPR after 1st run; in short: as §1
[5] = target: Tyrosine-protein kinase Lck (Homo sapiens) (UniProt P06239); assay: Equilibrium constant for competitive binding to p56 lck SH2 domain by SPR after 2nd run; in short: as §1

Sequence of Tyrosine-protein kinase Lck (Homo sapiens) (P06239 2-509 limits assumed): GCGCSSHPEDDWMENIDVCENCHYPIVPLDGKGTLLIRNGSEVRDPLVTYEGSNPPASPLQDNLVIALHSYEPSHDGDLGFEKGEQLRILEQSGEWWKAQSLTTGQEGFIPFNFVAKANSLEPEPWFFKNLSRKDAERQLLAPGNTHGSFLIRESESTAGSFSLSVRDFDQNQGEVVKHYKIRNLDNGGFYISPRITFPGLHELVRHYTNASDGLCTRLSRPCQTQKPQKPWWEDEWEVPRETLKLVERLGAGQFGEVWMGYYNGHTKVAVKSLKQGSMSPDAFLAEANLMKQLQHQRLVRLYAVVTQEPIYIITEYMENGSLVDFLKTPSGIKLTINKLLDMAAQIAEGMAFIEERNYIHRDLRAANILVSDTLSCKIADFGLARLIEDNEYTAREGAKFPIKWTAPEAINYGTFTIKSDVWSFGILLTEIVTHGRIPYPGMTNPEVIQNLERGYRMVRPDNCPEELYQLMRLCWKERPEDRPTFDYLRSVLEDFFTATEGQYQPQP

| Ks [1] | Ks [2] | Ks [3] | Ks [4] | Ks [5] | SMILES |
| --- | --- | --- | --- | --- | --- |
| 2.85 µM | 1220 nM | 1250 nM | 1320 nM | 982 nM | CC[C@H](C)[C@H](NC(=O)[C@H](CCC(=O)O)NC(=O)CNC(=O)[C@H](Cc1ccc(OP(=O)(O)O)cc1)NC(=O)CNC(=O)[C@H](CCC(N)=O)NC(=O)[C@@H](N)CCC(=O)O)C(=O)N1CCC[C@@H]1C(=O)O |
| 0.536 µM | 242 nM | 261 nM | 171 nM | 167 nM | CC[C@H](C)[C@H](NC(=O)CNC(=O)[C@H](CCC(=O)O)NC(=O)[C@H](Cc1ccc(OP(=O)(O)O)cc1)NC(=O)[C@H](CCC(N)=O)NC(=O)CNC(=O)[C@@H](N)CCC(=O)O)C(=O)N1CCC[C@@H]1C(=O)O |
| – | 26.9 nM | 27.8 nM | 14.4 nM | 22.8 nM | CC[C@H](C)[C@H](NC(=O)[C@H](CCC(=O)O)NC(=O)[C@H](CCC(=O)O)NC(=O)[C@H](Cc1ccc(OP(=O)(O)O)cc1)NC(=O)[C@H](CCC(N)=O)NC(=O)CNC(=O)[C@@H](N)CCC(=O)O)C(=O)N1CCC[C@@H]1C(=O)O |
| 2.16 µM | 908 nM | 938 nM | 833 nM | 916 nM | NC(=O)CC[C@H](NC(=O)CNC(=O)[C@@H](N)CCC(=O)O)C(=O)N[C@@H](Cc1ccc(OP(=O)(O)O)cc1)C(=O)N[C@@H](CCC(=O)O)C(=O)N[C@@H](CCC(=O)O)C(=O)NCC(=O)N1CCC[C@@H]1C(=O)O |
